Rows were chosen to be rich in hits. Some 3.5% of all compounds tested hit in one or more screens of this group.
RGS4 act = potentiators or activators of RGS4; B-score at 10 µM; 0.92% of 310,000 active; HEK293 M3R/inducible RGS4, carbachol calcium flux Fluo4; hits give low values;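 active = B-score of the integrated calcium signal more than 4 SD below the library mean, with starting fluorescence not abnormally high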;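 note: negative B-score means reduced calcium response which marks RGS4 activation or potentiation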
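Detection: kinetic calcium fluorescence imaging with Fluo4-AM dye, 2 µM / Material: HEK293 cells with stable M3R and inducible RGS4 / Schedule: recording 10 s baseline at 1 Hz, 100 s post-agonist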
RGS4 block = inhibitors of human RGS4; HEK293 M3R/RGS4 inducible, Fluo-4 calcium flux; hits give high values; triggered by carbachol at its EC20; B-score at 10 µM; 0.45% of 310,000 active;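 active = B-score, a plate-corrected calcium signal, over three deviations above library mean, with baseline fluorescence within five deviations of library mean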;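 note: RGS4 expression induced by doxycycline in cells with stable M3 receptor; B-score is computed from the integrated fluorescence ratio over baseline after carbachol; higher B-score means a larger calcium signal and so more RGS4 inhibition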
Target sequence (P49798 whole entry, looked up): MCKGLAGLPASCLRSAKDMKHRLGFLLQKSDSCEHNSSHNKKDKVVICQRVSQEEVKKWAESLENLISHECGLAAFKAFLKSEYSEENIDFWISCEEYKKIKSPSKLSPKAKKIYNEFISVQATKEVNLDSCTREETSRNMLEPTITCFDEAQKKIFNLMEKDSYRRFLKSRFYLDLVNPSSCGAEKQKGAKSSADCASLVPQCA
MrgX1 antag = human MrgX1 receptor antagonism, primary screen. Q96LB2. MRGX1-HEK293 calcium flux, Fluo-4, BAM8-22 antagonism; hits give low values. B-score at 10 µM. 1.3% of 310,000 active;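 active = calcium-response B-score plate-corrected more than 3 library SD below zero, starting fluorescence within 5 deviations, no agonist response on first addition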;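 note: peak minus trough fluorescence over baseline after final BAM8-22 challenge near maximal dose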
Target sequence (Q96LB2 whole entry, looked up): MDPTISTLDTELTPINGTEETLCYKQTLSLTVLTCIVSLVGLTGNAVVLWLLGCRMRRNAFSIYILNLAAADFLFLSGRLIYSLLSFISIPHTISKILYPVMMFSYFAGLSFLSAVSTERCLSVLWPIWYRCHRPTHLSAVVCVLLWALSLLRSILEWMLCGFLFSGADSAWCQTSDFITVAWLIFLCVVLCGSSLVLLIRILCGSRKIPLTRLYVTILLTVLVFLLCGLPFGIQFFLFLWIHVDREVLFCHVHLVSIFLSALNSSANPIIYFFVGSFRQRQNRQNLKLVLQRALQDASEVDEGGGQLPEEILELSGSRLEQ
MrgX1 allo act = human MrgX1 positive allosteric modulation, primary screen. AID 588675. 0.63% of 310,000 active. Q96LB2. B-score at 10 µM. MrgX1-HEK293, Fluo-4 calcium flux, FDSS; hits give high values;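 active = plate-corrected calcium response at least 3 library SD above typical, normal starting fluorescence, not activating the receptor alone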;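 note: compound read alongside a low EC10 to EC30 dose of BAM8-22 agonist; peak minus trough fluorescence over baseline measured at the second addition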
MrgX1 agonist = human MrgX1 receptor agonism, primary screen; MrgX1-HEK293 cells, Fluo-4 calcium fluorescence, agonist mode; hits give high values; AID 588627; B-score at 10 µM; 0.44% of 310,000 active;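 active = calcium response B-score plate-corrected fluorescence ratio at least 3 library SD, with starting fluorescence B-score inside 5 SD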
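System – MrgX1-expressing HEK293 cells · Incubation – cells plated overnight, dye loaded 0.5 h 37 °C, 0.5 h room temperature · Technique – kinetic Fluo-4 NW fluorescence of intracellular calcium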
RGS4 activ val = RGS4 activation, validation assay; shares compounds with RGS4 act; HEK293 M3R/RGS4 inducible, carbachol calcium flux Fluo4; 89% of 1,100 active; AID 602282; inhibition, % at 10 µM;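 active = inhibition above 3 SD of the buffer control wells, cut at about 41% in these data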;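 note: signal is the integrated peak-minus-minimum Fluo4 fluorescence over baseline ratio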
RGS4 act ctr = activity in cells without induced RGS4 expression | shares compounds with RGS4 act | HEK293 M3R non-induced RGS4, Fluo4 calcium flux; after carbachol challenge at its EC90 | inhibition, % at 10 µM | 82% of 1,100 active | AID 602283;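 active = inhibition exceeding 3 SD of buffer-only control wells, cut at about 26% in these data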;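 note: percent drop in integrated peak-minus-baseline over baseline Fluo4 ratio after carbachol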
MrgX1 ant reconf = human MrgX1 receptor antagonism, re-confirmation screen. shares compounds with MrgX1 antag. MrgX1-HEK293, BAM8-22 calcium flux, Fluo-4; hits give low values. remaining BAM8-22 calcium response % of control (hits give low values), % at 10 µM. 19% of 2,300 active. AID 602420;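 active = remaining agonist calcium response no higher than 100% minus 3 SD of agonist-only control wells, with starting fluorescence near control levels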;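 note: agonist BAM8-22 given at a near maximal EC90 to ECmax level; peak minus minimum fluorescence divided by baseline after agonist addition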
HEK293 Ca flux = MrgX1 antagonist counter-screen hit in parental HEK293 cells. shares compounds with MrgX1 antag. Fluo-4 calcium fluorescence, FDSS. fluorescence ratio F(max-min)/F0 at 10 µM. 2% of 4,000 active. AID 624111;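 active = duplicate-averaged calcium fluorescence ratio at least three times the standard deviation of buffer wells, a nonspecific response in parental cells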
HEK293 Ca counter = MrgX1 allosteric activator counter-screen hit in parental HEK293 cells. fluorescence ratio F(max-min)/F0 at 10 µM. AID 624114. 0.4% of 4,000 active. parental HEK293 calcium flux, Fluo-4 fluorescence ratio; hits give high values. shares compounds with MrgX1 antag;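 active = calcium fluorescence ratio, averaged over duplicates, at least 3 SD of the buffer-well ratio, meaning a nonspecific response in receptor-free cells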;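 note: untransfected parental HEK293 lacking MrgX1 used as counterscreen for MrgX1 allosteric activators; fluorescence change taken during the second addition on a kinetic imager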
HEK293 Ca cntr2 = activity in parental HEK293 cells lacking MrgX1 receptor. 8.7% of 4,000 active. fluorescence ratio F(max-min)/F0 at 10 µM. Fluo-4 calcium fluorescence (FDSS); hits give high values. shares compounds with MrgX1 antag;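 active = calcium fluorescence ratio at least three times the spread of buffer wells, meaning a non-specific response in parental cells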
Numbers stand for hits; – = inactive; · = no result shown.

SMILES | RGS4 act | RGS4 block | MrgX1 antag | MrgX1 allo act | MrgX1 agonist | RGS4 activ val | RGS4 act ctr | others
COc1ccc(C(=O)N2CCOCC2)cc1S(=O)(=O)N1CCC(C)CC1 | – | – | – | – | – | · | ·
Cc1c(C=O)c2ccccc2n1Cc1ccccc1F | – | – | -11 | – | – | · | · | MrgX1 ant reconf=–;HEK293 Ca flux=–;HEK293 Ca counter=–;HEK293 Ca cntr2=–
CCCn1ncc(CN2CCCC(C(=O)c3cccc(OC)c3)C2)c1C (stereo not given) | -9.1 | – | – | – | – | 91 | 70
CC1CCC(NC(=O)CNC(=S)N2CC3CC(C2)c2cccc(=O)n2C3)CC1 (stereo not given) | – | – | – | – | – | · | ·
CC(C)Cc1nnc(NC(=O)CCC(=O)N2CCC3(CC2)OCCO3)s1 | – | – | – | – | – | · | ·
COc1ccc(C(=O)C2CCCN(Cc3cnc(C)s3)C2)cc1OC (stereo not given) | – | – | – | – | – | · | ·
O=C(Nc1ccccc1F)OC1CN2CCC1CC2 (stereo not given) | -10 | – | – | – | – | 51 | –
Clc1ccccc1CN1CCN(c2ccccc2)CC1 | – | – | – | – | – | · | ·
O=C1OC(c2ccc(Br)cc2)=N/C1=C\N1CC2CC(C1)c1cccc(=O)n1C2 (stereo not given) | – | – | – | – | – | · | ·
C=CCc1ccc(OC)cc1 | · | · | – | – | – | · | ·
CN1CCc2nc(SCc3cccc(Br)c3)c(C#N)cc2C1 | – | – | -4.7 | – | – | · | · | MrgX1 ant reconf=–;HEK293 Ca flux=–;HEK293 Ca counter=–;HEK293 Ca cntr2=–
COc1ccc(N2C(=O)/C(=C/c3ccc(N(C)C)o3)C(=O)NC2=S)cc1 | – | – | – | – | – | · | ·
CN(C)C1C(=O)C(C(N)=O)=C(O)C2(O)C(=O)C3=C(O)c4c(O)cccc4C(C)(O)C3C(O)C12 (stereo not given) | – | – | – | – | – | · | ·
CCn1ccnc1CN1CCCC(C(=O)c2ccc(SC)cc2)C1 (stereo not given) | -10 | – | – | – | – | 92 | 90
O=C1NC2NC(=O)N([N+](=O)[O-])C2N1 (stereo not given) | – | – | – | – | – | · | ·
CCOc1ccc(-c2cc(C)[n+](CCO)c(-c3ccc(OCC)cc3)c2)cc1 | – | – | – | – | – | · | ·
Clc1ccc(OCC#CCN2CCCC2)cc1 | -9.6 | – | – | – | – | 54 | –
CN1CC(C(=O)c2ccc(Cl)cc2)C(c2ccc(Cl)cc2Cl)C1 (stereo not given) | – | – | – | – | – | · | ·
CCOP(=S)(NN(Cc1ccccc1)C(=O)c1ccccc1)OCC | -14 | – | – | – | – | – | –
CC(Cc1ccccc1Sc1ccc(O)cc1)N(C)C (stereo not given) | -9.2 | – | – | – | – | 95 | 94
COC(=O)c1ccc(COc2cc(C)cc3oc(=O)c4c(c23)CCCC4)o1 | -11 | – | – | – | – | 79 | 46
CCC1(C(=O)c2ccccc2)C2c3ccccc3OC(=O)C21C(C)=O (stereo not given) | – | – | – | – | – | · | ·
CCOP(=O)(OCC)C(Cc1ccccc1)NC(C)=O (stereo not given) | – | – | – | – | – | · | ·
CN1CCc2cc3c(c4c2C1Cc1ccccc1-4)OCO3 (stereo not given) | -7.8 | – | -6.6 | – | – | – | – | MrgX1 ant reconf=–;HEK293 Ca flux=–;HEK293 Ca counter=–;HEK293 Ca cntr2=–
O=C(Nc1ccccc1Cl)OC1CN2CCC1CC2 (stereo not given) | -8.5 | – | – | – | – | 88 | 62
SMILES | RGS4 act | RGS4 block | MrgX1 antag | MrgX1 allo act | MrgX1 agonist | RGS4 activ val | RGS4 act ctr | others
CCN(CC)S(=O)(=O)c1cc(NC(=O)C(C)N2CC=C(c3ccccc3)CC2)ccc1C (stereo not given) | -7.6 | – | – | – | – | 79 | 35
COc1cccc(CNC2CN3CCC2CC3)c1OC (stereo not given) | -7.7 | – | – | – | – | 56 | 26
C=CCC1(Nc2ccccc2)CC(C)N(C)CC1C (stereo not given) | -7.7 | – | – | – | – | 59 | 84
COC(=O)C1=C(c2ccc(S(C)(=O)=O)cc2)C[C@@H]2CC[C@H]1N2C(=O)NCCO | – | – | – | – | – | · | ·
OC(c1cccc(Cl)c1)(c1cccc(Cl)c1)C1CN2CCC1CC2 (stereo not given) | -14 | – | – | – | – | 93 | 93
CC[n+]1c(/C=C/C=C/c2ccc(N(C)C)cc2)sc2ccccc21 | – | – | – | – | – | · | ·
CCN(CC)CCCOC(=O)C(OC)(c1ccccc1)c1ccccc1 | -11 | – | – | – | – | 91 | 86
COc1cc(C)cc2oc(=O)c(CC(=O)N3C[C@H]4C[C@@H](C3)c3cccc(=O)n3C4)c(C)c12 | – | – | – | – | – | · | ·
c1ccc(CNCCc2ccc3c(c2)OCO3)nc1 | – | – | – | – | – | · | ·
CCn1ccnc1CN1CCCC(C(=O)c2cccc(C(F)(F)F)c2)C1 (stereo not given) | -9.9 | – | – | – | – | 93 | 87
COc1ccc(C(=O)C2CCCN(C3CSCCSC3)C2)c(C)c1 (stereo not given) | -8.8 | – | – | – | – | 86 | 44
CCOc1ccc(N2C(=O)CC(=O)NC2=O)cc1 | – | – | – | – | – | · | ·
CCOc1ccc(NC(=O)CCNC(=O)N2C[C@H]3C[C@@H](C2)c2cccc(=O)n2C3)cc1 | – | – | – | – | – | · | ·
Cc1cccn2c(=O)c3cc(C(=O)N4CCC5(CC4)OCCO5)n(C)c3nc12 | – | – | -4.7 | – | – | · | · | MrgX1 ant reconf=–;HEK293 Ca flux=–;HEK293 Ca counter=–;HEK293 Ca cntr2=–
COc1ccc(C(=O)C2CCCN(C3CSCCSC3)C2)c(OC)c1 (stereo not given) | -7.7 | – | – | – | – | 45 | 84

Bioassay records: PubChem, Johns Hopkins Ion Channel Center
